Experimental data reported in ChEMBL document CHEMBL1147968, “Novel lbeta-methylcarbapenems having cyclic sulfonamide moieties: synthesis and evaluation of in vitro antibacterial activity” (2007).
≈ marks a conversion by molar mass, not a printed value.

Legend:
[1] = test system: Staphylococcus aureus; experiment: Antibacterial activity against Staphylococcus aureus 1218 after 18 to 24 hrs by agar dilution method; format: functional
Outline: (§1)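 MICs were determined by agar dilution on test agar. An overnight tryptosoy broth culture was diluted in the same broth to about 10⁶ cells/mL and spotted with an inoculating device onto agar containing serial twofold dilutions of compound. Plates were incubated at 37 °C for 18–20 h, and the MIC was the lowest concentration with no visible growth.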

[2] = test system: Staphylococcus; experiment: Antibacterial activity against coagulase negative Staphylococcus after 18 to 24 hrs by agar dilution method; format: functional
Outline: (§2)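 Agar dilution on test agar holding serial twofold dilutions of compound. Overnight tryptosoy broth cultures were diluted in the same broth to about 10⁶ cells/mL and spotted with an inoculating device. Plates were incubated at 37 °C for 18–20 h.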

[3] = test system: Enterococcus faecalis; experiment: Antibacterial activity against Enterococcus faecalis 2347 after 18 to 24 hrs by agar dilution method; format: functional; outline: as §1
[4] = test system: Streptococcus pyogenes; experiment: Antibacterial activity against Streptococcus pyogenes 9889 after 18 to 24 hrs by agar dilution method; format: functional; outline: as §2
[5] = test system: Streptococcus agalactiae; experiment: Antibacterial activity against Streptococcus agalactiae 32 after 18 to 24 hrs by agar dilution method; format: functional; outline: as §1
[6] = test system: Streptococcus pneumoniae; experiment: Antibacterial activity against Streptococcus pneumoniae 0025 after 18 to 24 hrs by agar dilution method; format: functional; outline: as §1
[7] = test system: Haemophilus influenzae; experiment: Antibacterial activity against Haemophilus influenzae 1210 after 18 to 24 hrs by agar dilution method; format: functional; outline: as §1
[8] = test system: Escherichia coli; experiment: Antibacterial activity against Escherichia coli 04 after 18 to 24 hrs by agar dilution method; format: functional; outline: as §1
[9] = test system: Klebsiella pneumoniae; experiment: Antibacterial activity against Klebsiella pneumoniae 523 after 18 to 24 hrs by agar dilution method; format: functional; outline: as §1
[10] = test system: Citrobacter freundii; experiment: Antibacterial activity against Citrobacter freundii 323 after 18 to 24 hrs by agar dilution method; format: functional; outline: as §1
[11] = test system: Enterobacter cloacae; experiment: Antibacterial activity against Enterobacter cloacae 34 after 18 to 24 hrs by agar dilution method; format: functional; outline: as §1
[12] = test system: Serratia marcescens; experiment: Antibacterial activity against Serratia marcescens 3349 after 18 to 24 hrs by agar dilution method; format: functional; outline: as §1
[13] = test system: Acinetobacter baumannii; experiment: Antibacterial activity against Acinetobacter baumannii 2289 after 18 to 24 hrs by agar dilution method; format: functional; outline: as §1
[14] = test system: Pseudomonas aeruginosa; experiment: Antibacterial activity against Pseudomonas aeruginosa 5455 after 18 to 24 hrs by agar dilution method; format: functional; outline: as §1
[15] = test system: Streptococcus agalactiae; experiment: Antibacterial activity against Streptococcus agalactiae B after 18 to 24 hrs by agar dilution method; format: functional; outline: as §1
[16] = test system: Enterococcus durans; experiment: Antibacterial activity against Streptococcus durans D after 18 to 24 hrs by agar dilution method; format: functional; outline: as §1
[17] = test system: Priestia megaterium; experiment: Antibacterial activity against Bacillus megaterium after 18 to 24 hrs by agar dilution method; format: functional; outline: as §1
[18] = test system: Pseudomonas aeruginosa; experiment: Antibacterial activity against Pseudomonas aeruginosa 9027 after 18 to 24 hrs by agar dilution method; format: functional; outline: as §1
[19] = test system: Staphylococcus aureus; experiment: Antibacterial activity against Staphylococcus aureus giorgio after 18 to 24 hrs by agar dilution method; format: functional; outline: as §1
[20] = test system: Staphylococcus aureus; experiment: Antibacterial activity against Staphylococcus aureus 209P after 18 to 24 hrs by agar dilution method; format: functional; outline: as §1
[21] = test system: Staphylococcus aureus; experiment: Antibacterial activity against Staphylococcus aureus 503 after 18 to 24 hrs by agar dilution method; format: functional; outline: as §1
[22] = test system: Micrococcus luteus; experiment: Antibacterial activity against Micrococcus luteus ATCC 9341 after 18 to 24 hrs by agar dilution method; format: functional; outline: as §1
[23] = test system: Pseudomonas aeruginosa; experiment: Antibacterial activity against Pseudomonas aeruginosa 77/2 after 18 to 24 hrs by agar dilution method; format: functional; outline: as §1
[24] = test system: Pseudomonas aeruginosa; experiment: Antibacterial activity against Pseudomonas aeruginosa 110/2 after 18 to 24 hrs by agar dilution method; format: functional; outline: as §1
[25] = test system: Pseudomonas aeruginosa; experiment: Antibacterial activity against Pseudomonas aeruginosa 880/2 after 18 to 24 hrs by agar dilution method; format: functional; outline: as §1
[26] = test system: Burkholderia cepacia; experiment: Antibacterial activity against Pseudomonas cepacia after 18 to 24 hrs by agar dilution method; format: functional; outline: as §1
[27] = test system: Escherichia coli; experiment: Antibacterial activity against Escherichia coli 086 after 18 to 24 hrs by agar dilution method; format: functional; outline: as §1
[28] = test system: Escherichia coli; experiment: Antibacterial activity against Escherichia coli 0114 after 18 to 24 hrs by agar dilution method; format: functional; outline: as §1
[29] = test system: Escherichia coli; experiment: Antibacterial activity against Escherichia coli 0126 after 18 to 24 hrs by agar dilution method; format: functional; outline: as §1
[30] = test system: Escherichia coli; experiment: Antibacterial activity against Escherichia coli V6311/65 after 18 to 24 hrs by agar dilution method; format: functional; outline: as §1
[31] = test system: Escherichia coli; experiment: Antibacterial activity against Escherichia coli TEM after 18 to 24 hrs by agar dilution method; format: functional; outline: as §1
[32] = test system: Escherichia coli; experiment: Antibacterial activity against Escherichia coli 1507 after 18 to 24 hrs by agar dilution method; format: functional; outline: as §1
[33] = test system: Salmonella typhimurium; experiment: Antibacterial activity against Salmonella Typhimurium after 18 to 24 hrs by agar dilution method; format: functional, Salmonella enterica subsp. enterica serovar Typhimurium; details: Salmonella enterica; outline: as §1
[34] = test system: Salmonella typhi; experiment: Antibacterial activity against Salmonella typhi after 18 to 24 hrs by agar dilution method; format: functional, Salmonella enterica subsp. enterica serovar Typhi; details: Salmonella enterica
Outline: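 Agar dilution on test agar with serial twofold dilutions of compound. Overnight tryptosoy broth cultures diluted in the same broth to about 10⁶ cells/mL, then applied with an inoculating device. Plates incubated at 37 °C for 18–20 h.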

[35] = test system: Salmonella; experiment: Antibacterial activity against Salmonella orion after 18 to 24 hrs by agar dilution method; format: functional; outline: as §1
[36] = Antibacterial activity against Salmonella give after 18 to 24 hrs by agar dilution method; format: functional, Salmonella enterica subsp. enterica serovar Give; details: Salmonella enterica; outline: as §1
[37] = test system: Serratia marcescens; experiment: Antibacterial activity against Serratia marcescens 370 after 18 to 24 hrs by agar dilution method; format: functional; outline: as §1
[38] = test system: Klebsiella pneumoniae; experiment: Antibacterial activity against Klebsiella pneumoniae 477 after 18 to 24 hrs by agar dilution method; format: functional; outline: as §1
[39] = test system: Proteus mirabilis; experiment: Antibacterial activity against Proteus mirabilis 112/3 after 18 to 24 hrs by agar dilution method; format: functional; outline: as §1
[40] = test system: Enterobacter cloacae; experiment: Antibacterial activity against Enterobacter cloacae after 18 to 24 hrs by agar dilution method; format: functional; outline: as §1
[41] = test system: Enterobacter cloacae; experiment: Antibacterial activity against Enterobacter cloacae 417 after 18 to 24 hrs by agar dilution method; format: functional; outline: as §1
[42] = test system: Serratia marcescens; experiment: Antibacterial activity against Serratia marcescens 6093 after 18 to 24 hrs by agar dilution method; format: functional; outline: as §1
[43] = test system: Serratia marcescens; experiment: Antibacterial activity against Serratia marcescens 14273 after 18 to 24 hrs by agar dilution method; format: functional; outline: as §1
[44] = test system: Proteus mirabilis; experiment: Antibacterial activity against Proteus mirabilis 174/3 after 18 to 24 hrs by agar dilution method; format: functional; outline: as §1
[45] = test system: Proteus vulgaris; experiment: Antibacterial activity against Proteus vulgaris 868 after 18 to 24 hrs by agar dilution method; format: functional; outline: as §1
[46] = test system: Providencia rettgeri; experiment: Antibacterial activity against Proteus rettgeri 936 after 18 to 24 hrs by agar dilution method; format: functional; outline: as §1
[47] = test system: Providencia rettgeri; experiment: Antibacterial activity against Proteus rettgeri 937 after 18 to 24 hrs by agar dilution method; format: functional; outline: as §1
[48] = test system: Pasteurella multocida; experiment: Antibacterial activity against Pasteurella multocida after 18 to 24 hrs by agar dilution method; format: functional; outline: as §1
[49] = test system: Trueperella pyogenes; experiment: Antibacterial activity against Corynebacterium pyogenes after 18 to 24 hrs by agar dilution method; format: functional; outline: as §1
[50] = test system: Corynebacterium diphtheriae; experiment: Antibacterial activity against Corynebacterium diphtheriae after 18 to 24 hrs by agar dilution method; format: functional; outline: as §1
[51] = test system: Bacillus subtilis; experiment: Antibacterial activity against Bacillus subtilis ATCC 6633 after 18 to 24 hrs by agar dilution method; format: functional; outline: as §1
[52] = Antibacterial activity against Salmonella oranienburg after 18 to 24 hrs by agar dilution method; format: functional, Salmonella enterica subsp. enterica serovar Oranienburg; details: Salmonella enterica; outline: as §1

Compound: C[C@@H](O)C1C(=O)N2C(C(=O)O)=C(S[C@@H]3CN[C@H](CN4CC(C)(C)NS4(=O)=O)C3)[C@H](C)C12 (stereo partly specified)
- MIC [1]: 3.12 µg/mL (≈ 6.57 µM)
- MIC [2]: 0.098 µg/mL (≈ 0.206 µM)
- MIC [3]: 6.25 µg/mL (≈ 13.2 µM)
- MIC [4]: 0.01 µg/mL (≈ 0.0211 µM)
- MIC [5]: 0.02 µg/mL (≈ 0.0421 µM)
- MIC [6]: 0.02 µg/mL (≈ 0.0421 µM)
- MIC [7]: 6.25 µg/mL (≈ 13.2 µM)
- MIC [8]: 0.049 µg/mL (≈ 0.103 µM)
- MIC [9]: 0.049 µg/mL (≈ 0.103 µM)
- MIC [10]: 0.049 µg/mL (≈ 0.103 µM)
- MIC [11]: 0.098 µg/mL (≈ 0.206 µM)
- MIC [12]: 0.049 µg/mL (≈ 0.103 µM)
- MIC [13]: 12.5 µg/mL (≈ 26.3 µM)
- MIC [14]: 3.12 µg/mL (≈ 6.58 µM)

Compound: C[C@@H](O)[C@H]1C(=O)N2C(C(=O)O)=C(S[C@@H]3CN[C@H](C(=O)N(C)C)C3)[C@H](C)[C@H]12 [MEROPENEM]
- MIC [15]: 0.05 µg/mL (≈ 0.13 µM)
- MIC [16]: 0.8 µg/mL (≈ 2.09 µM)
- MIC [17]: 0.05 µg/mL (≈ 0.13 µM)
- MIC [18]: 0.4 µg/mL (≈ 1.04 µM)
- MIC [1]: 6.25 µg/mL (≈ 16.3 µM)
- MIC [2]: 0.098 µg/mL (≈ 0.256 µM)
- MIC [3]: 12.5 µg/mL (≈ 32.6 µM)
- MIC [4]: 0.013 µg/mL (≈ 0.0339 µM)
- MIC [5]: 0.049 µg/mL (≈ 0.128 µM)
- MIC [6]: 0.01 µg/mL (≈ 0.0261 µM)
- MIC [7]: 3.12 µg/mL (≈ 8.15 µM)
- MIC [8]: 0.049 µg/mL (≈ 0.128 µM)
- MIC [9]: 0.025 µg/mL (≈ 0.0652 µM)
- MIC [10]: 0.025 µg/mL (≈ 0.0652 µM)
- MIC [11]: 0.025 µg/mL (≈ 0.0652 µM)
- MIC [12]: 0.049 µg/mL (≈ 0.128 µM)
- MIC [13]: 12.5 µg/mL (≈ 32.6 µM)
- MIC [14]: 1.56 µg/mL (≈ 4.08 µM)
- MIC [19]: 0.1 µg/mL (≈ 0.261 µM)
- MIC [20]: 0.1 µg/mL (≈ 0.261 µM)
- MIC [21]: 0.05 µg/mL (≈ 0.13 µM)
- MIC [22]: 0.05 µg/mL (≈ 0.13 µM)
- MIC [23]: 0.8 µg/mL (≈ 2.09 µM)
- MIC [24]: 0.4 µg/mL (≈ 1.04 µM)
- MIC [25]: 0.2 µg/mL (≈ 0.522 µM)
- MIC [26]: 0.4 µg/mL (≈ 1.04 µM)
- MIC [27]: 0.05 µg/mL (≈ 0.13 µM)
- MIC [28]: 0.02 µg/mL (≈ 0.0522 µM)
- MIC [29]: 0.05 µg/mL (≈ 0.13 µM)
- MIC [30]: 0.01 µg/mL (≈ 0.0261 µM)
- MIC [31]: 0.02 µg/mL (≈ 0.0522 µM)
- MIC [32]: 0.02 µg/mL (≈ 0.0522 µM)
- MIC [33]: 0.05 µg/mL (≈ 0.13 µM)
- MIC [34]: 0.01 µg/mL (≈ 0.0261 µM)
- MIC [35]: 0.1 µg/mL (≈ 0.261 µM)
- MIC [36]: 0.02 µg/mL (≈ 0.0522 µM)
- MIC [37]: 0.05 µg/mL (≈ 0.13 µM)
- MIC [38]: 0.05 µg/mL (≈ 0.13 µM)
- MIC [39]: 0.1 µg/mL (≈ 0.261 µM)
- MIC [40]: 0.01 µg/mL (≈ 0.0261 µM)
- MIC [41]: 0.01 µg/mL (≈ 0.0261 µM)
- MIC [42]: 0.05 µg/mL (≈ 0.13 µM)
- MIC [43]: 0.2 µg/mL (≈ 0.522 µM)
- MIC [44]: 0.1 µg/mL (≈ 0.261 µM)
- MIC [45]: 0.1 µg/mL (≈ 0.261 µM)
- MIC [46]: 0.1 µg/mL (≈ 0.261 µM)
- MIC [47]: 0.05 µg/mL (≈ 0.13 µM)
- MIC [48]: 0.05 µg/mL (≈ 0.13 µM)
- MIC [49]: 0.05 µg/mL (≈ 0.13 µM)
- MIC [50]: 0.02 µg/mL (≈ 0.0522 µM)
- MIC [51]: 0.05 µg/mL (≈ 0.13 µM)
- MIC [52]: 0.05 µg/mL (≈ 0.13 µM)
